According to ChEMBL document CHEMBL4118058, “Amino Acid Conjugated Anthraquinones from the Marine-Derived Fungus Penicillium sp. SCSIO sof101” (J Nat Prod, 2017):
One block for each compound: values may come before it. Active and inactive are the calls of the source. The calls are words filed in the database; no cut-off is given here.

Columns and labels:
Jurkat [1] = experiment: Anti-inflammatory activity in PMA/ionomycin stimulated human Jurkat T cells assessed as reduction in IL-2 secretion preincubated for 20 mins followed by PMA/ionomycin stimulation measured after 12 hrs by ELISA; assay type: functional, cell-based
In short: (§1)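 Jurkat T cells seeded at 1 × 10^5 cells/well and pretreated with compound for 20 min, then stimulated with PMA (40 nM) plus ionomycin (1 μM) for 12 h at 37 °C. DMSO was the negative control and FK506 (100 nM) the positive control. IL-2 in 100 μL supernatant was measured by sandwich ELISA with streptavidin detector and TMB substrate, read at 450 nm.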

Jurkat [2] = experiment: Cytotoxicity against human Jurkat T cells assessed as reduction in cell viability after 72 hrs by alamar blue assay; assay type: cell-based
In short: (§2)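 Cells seeded at 2 × 10^4 cells/well and exposed to compound for 72 h. DMSO was the negative control and doxorubicin the positive control. AlamarBlue (1:10 dilution) was then added for 4 h at 37 °C, and absorbance was read at 590 nm.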

K562 = experiment: Cytotoxicity against human K562 cells assessed as reduction in cell viability after 72 hrs by alamar blue assay; assay type: cell-based; details: K562, 72 h; in short: as §2
HeLa = experiment: Cytotoxicity against human HeLa cells assessed as reduction in cell viability after 72 hrs by alamar blue assay; assay type: cell-based; in short: as §2
Jurkat [3] = experiment: Anti-inflammatory activity in PMA/ionomycin stimulated human Jurkat T cells assessed as reduction in IL-2 secretion at 20 uM preincubated for 20 mins followed by PMA/ionomycin stimulation measured after 12 hrs by ELISA; assay type: functional, cell-based; in short: as §1

IC50 (Jurkat [1]): 5.8 µM
Structure (SMILES): C=CC[C@@H]1/C=C(\C)C[C@H](C)C[C@H](OC)[C@H]2O[C@@](O)(C(=O)C(=O)N3CCCC[C@H]3C(=O)O[C@H](/C(C)=C/[C@@H]3CC[C@@H](O)[C@H](OC)C3)[C@H](C)[C@@H](O)CC1=O)[C@H](C)C[C@@H]2OC [TACROLIMUS ANHYDROUS]

Structure (SMILES): C[C@H](NC(=O)c1cc(O)c2c(c1)C(=O)c1cc(O)cc(O)c1C2=O)C(=O)O
IC50 (Jurkat [2]): > 10 µM | IC50 (K562): > 10 µM | IC50 (HeLa): > 10 µM | Activity (Jurkat [3]): Active

IC50 (Jurkat [1]): 5.1 µM
Structure (SMILES): CC(C)[C@H](NC(=O)c1cc(O)c2c(c1)C(=O)c1cc(O)c(Cl)c(O)c1C2=O)C(=O)O
IC50 (Jurkat [2]): > 10 µM | IC50 (K562): > 10 µM | IC50 (HeLa): > 10 µM | Activity (Jurkat [3]): Active

IC50 (Jurkat [1]): 12 µM
Structure (SMILES): CCC(C)[C@H](NC(=O)c1cc(O)c2c(c1)C(=O)c1cc(O)cc(O)c1C2=O)C(=O)OC (some centres undefined)
IC50 (Jurkat [2]): > 10 µM | IC50 (K562): > 10 µM | IC50 (HeLa): > 10 µM | Activity (Jurkat [3]): Active

Structure (SMILES): O=C1c2cc(CO)cc(O)c2C(=O)c2c1cc(O)c(Cl)c2O
IC50 (Jurkat [2]): > 10 µM | IC50 (K562): > 10 µM | IC50 (HeLa): > 10 µM

Structure (SMILES): CC(C)[C@H](NC(=O)c1cc(O)c2c(c1)C(=O)c1cc(O)cc(O)c1C2=O)C(=O)O
IC50 (Jurkat [2]): > 10 µM | IC50 (K562): > 10 µM | IC50 (HeLa): > 10 µM | Activity (Jurkat [3]): Active

IC50 (Jurkat [1]): 5.4 µM
Structure (SMILES): CCC(C)[C@H](NC(=O)c1cc(O)c2c(c1)C(=O)c1cc(O)cc(O)c1C2=O)C(=O)O (some centres undefined)
IC50 (Jurkat [2]): > 10 µM | IC50 (K562): > 10 µM | IC50 (HeLa): > 10 µM | Activity (Jurkat [3]): Active

Structure (SMILES): CC(C)C[C@H](NC(=O)c1cc(O)c2c(c1)C(=O)c1cc(O)c(Cl)c(O)c1C2=O)C(=O)O
IC50 (Jurkat [2]): > 10 µM | IC50 (K562): > 10 µM | IC50 (HeLa): > 10 µM | Activity (Jurkat [3]): Active

IC50 (Jurkat [1]): 4.1 µM
Structure (SMILES): COC(=O)[C@@H](NC(=O)c1cc(O)c2c(c1)C(=O)c1cc(O)cc(O)c1C2=O)C(C)C
IC50 (Jurkat [2]): > 10 µM | IC50 (K562): > 10 µM | IC50 (HeLa): > 10 µM | Activity (Jurkat [3]): Active

Structure (SMILES): CCC(C)[C@H](NC(=O)c1cc(O)c2c(c1)C(=O)c1cc(O)c(Cl)c(O)c1C2=O)C(=O)O (some centres undefined)
IC50 (Jurkat [2]): > 10 µM | IC50 (K562): > 10 µM | IC50 (HeLa): > 10 µM | Activity (Jurkat [3]): Active

Structure (SMILES): O=C(O)c1cc(O)c2c(c1)C(=O)c1cc(O)cc(O)c1C2=O [EMODIC ACID]
IC50 (Jurkat [2]): > 10 µM | IC50 (K562): > 10 µM | IC50 (HeLa): > 10 µM | Activity (Jurkat [3]): Active
